Experimental data: ChEMBL document CHEMBL3132745, “Synthesis and Antimicrobial Activities of His(2-aryl)-Arg and Trp-His(2-aryl) Classes of Dipeptidomimetics” (Medchemcomm, 2014)
In brackets after ≈: the same amount, converted by molar mass. Activity calls are given as the source filed them.

Tests used:
LLC-PK1 = experiment: Cytotoxicity against pig LLC-PK1 cells assessed as cell viability after 48 hrs by neutral red uptake assay; format: cell-based, Sus scrofa; details: llc-pk1, 48 h
In short: (§1)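 Neutral red uptake assay on human cancer lines (SK-MEL, KB, BT-549, SK-OV-3) and noncancerous mammalian cells (VERO, LLC-PK1). Highest tested concentration was 10 µg/mL.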

SK-OV-3 = experiment: Cytotoxicity against human SKOV3 cells assessed as cell viability after 48 hrs by neutral red uptake assay; format: cell-based; details: sk-ov-3, 48 h; in short: as §1
Pichia kudriavzevii = experiment: Antifungal activity against Candida krusei assessed as growth inhibition; format: functional, organism-based
Cryptococcus neoformans [1] = experiment: Ratio of amphotericin IC50 to compound IC50 for Cryptococcus neoformans ATCC 90113 after 70-74 hrs by CLSI method; format: functional
Aspergillus fumigatus = experiment: Antifungal activity against Aspergillus fumigatus assessed as growth inhibition; format: functional, organism-based
BT-549 = experiment: Cytotoxicity against human BT549 cells assessed as cell viability after 48 hrs by neutral red uptake assay; format: cell-based; details: bt-549, 48 h; in short: as §1
Staphylococcus aureus [2] = experiment: Antibacterial activity against methicillin-resistant Staphylococcus aureus ATCC 33591 assessed as growth inhibition after 16-20 hrs by CLSI method; format: functional, organism-based
[3] = Selectivity index, ratio of cytotoxicity against human SK-MEL cells to IC50 for Cryptococcus neoformans ATCC 90113; format: toxicity, cell-based; details: read-out: Selectivity Index
SK-MEL = experiment: Cytotoxicity against human SK-MEL cells assessed as cell viability after 48 hrs by neutral red uptake assay; format: cell-based; in short: as §1
Nakaseomyces glabratus = experiment: Antifungal activity against Candida glabrata assessed as growth inhibition; format: functional, organism-based
Candida albicans = experiment: Antifungal activity against Candida albicans assessed as growth inhibition; format: functional, organism-based
[4] = Selectivity index, ratio of cytotoxicity against human BT549 cells to IC50 for Cryptococcus neoformans ATCC 90113; format: toxicity, cell-based, BT-549; details: read-out: Selectivity Index
Cryptococcus neoformans [5] = experiment: Ratio of amphotericin MFC to compound MFC for Cryptococcus neoformans ATCC 90113 after 70-74 hrs by CLSI method; format: functional
Vero = experiment: Cytotoxicity against african green monkey Vero cells assessed as cell viability after 48 hrs by neutral red uptake assay; format: cell-based; details: chlorocebus sabaeus; in short: as §1
KB = experiment: Cytotoxicity against human KB cells assessed as cell viability after 48 hrs by neutral red uptake assay; format: cell-based; in short: as §1
[6] = Selectivity index, ratio of cytotoxicity against african green monkey Vero cells to IC50 for Cryptococcus neoformans ATCC 90113; format: toxicity, cell-based; details: read-out: Selectivity Index
Escherichia coli = experiment: Antibacterial activity against Escherichia coli ATCC 35218 assessed as growth inhibition after 16-20 hrs by CLSI method; format: functional, organism-based
Cryptococcus neoformans [7] = experiment: Ratio of amphotericin MIC to compound MIC for Cryptococcus neoformans ATCC 90113 after 70-74 hrs by CLSI method; format: functional
[8] = Selectivity index, ratio of cytotoxicity against human SKOV3 cells to IC50 for Cryptococcus neoformans ATCC 90113; format: toxicity, cell-based, SK-OV-3; details: read-out: Selectivity Index
[9] = Selectivity index, ratio of cytotoxicity against human KB cells to IC50 for Cryptococcus neoformans ATCC 90113; format: toxicity, cell-based; details: read-out: Selectivity Index
Staphylococcus aureus [10] = experiment: Antibacterial activity against Staphylococcus aureus ATCC 29213 assessed as growth inhibition after 16-20 hrs by CLSI method; format: functional, organism-based
Cryptococcus neoformans [11] = experiment: Antifungal activity against Cryptococcus neoformans ATCC 90113 assessed as growth inhibition after 70-74 hrs by CLSI method; format: functional, organism-based; details: Cryptococcus neoformans, ATCC 90113; for IC50: read-out: IC50
[12] = Selectivity index, ratio of cytotoxicity against pig LLC-PK1 cells to IC50 for Cryptococcus neoformans ATCC 90113; format: toxicity, cell-based; details: read-out: Selectivity Index
[13] = Staphylococcus aureus, ATCC 33591
[14] = Staphylococcus aureus, ATCC 33591, read-out: IC50

Structure (SMILES)	Activity (LLC-PK1) [µg/mL]	Activity (SK-OV-3) [µg/mL]	growth inhibition (GI) (Pichia kudriavzevii)	growth inhibition (GI) (Aspergillus fumigatus)	Activity (BT-549) [µg/mL]	MBC (Staphylococcus aureus [2])	selectivity ratio [3]	Activity (SK-MEL) [µg/mL]	growth inhibition (GI) (Nakaseomyces glabratus)	growth inhibition (GI) (Candida albicans)	selectivity ratio [4]	Activity (Vero) [µg/mL]	Activity (KB) [µg/mL]	selectivity ratio [6]	growth inhibition (GI) (Escherichia coli)	selectivity ratio [8]	selectivity ratio [9]	IC50 (Staphylococcus aureus [10]) [µg/mL]	MFC (Cryptococcus neoformans [11]) [µg/mL]	MIC (Cryptococcus neoformans [11]) [µg/mL]	also measured
CC(C)(C)c1ccc(-c2nc(C[C@H](N)C(=O)N[C@@H](CCCNC(=N)N)C(=O)NCc3ccccc3)c[nH]2)cc1	> 10	> 10	inactive	inactive	> 10	inactive	> 62.5	> 10	inactive	inactive	> 62.5	> 10	> 10	> 62.5	inactive	> 62.5	> 62.5	15.9 (≈ 29.8 µM)	0.31 (≈ 0.582 µM)	0.31 (≈ 0.582 µM)	Ratio IC50 (Cryptococcus neoformans [1]): >4; IC50 (Staphylococcus aureus [2]): Not Active; MIC (Staphylococcus aureus [2]): inactive; Ratio (Cryptococcus neoformans [5]): >4; Ratio (Cryptococcus neoformans [7]): >4; MBC (Staphylococcus aureus [10]): inactive; MIC (Staphylococcus aureus [10]): inactive; IC50 (Cryptococcus neoformans [11]): 0.16 µg/mL (≈ 0.3 µM); selectivity ratio [12]: > 62.5
CC(C)(C)OC(=O)N[C@@H](Cc1c[nH]c(-c2ccc(-c3ccccc3)cc2)n1)C(=O)N[C@@H](CCCNC(=N)N)C(=O)NCc1ccccc1	> 10	> 10	inactive	inactive	> 10	inactive	> 9.2	> 10	inactive	inactive	> 9.2	> 10	> 10	> 9.2	inactive	> 9.2	> 9.2	7.3 (≈ 11.2 µM)	2.5 (≈ 3.83 µM)	2.5 (≈ 3.83 µM)	MIC (Staphylococcus aureus [2]; [13]): 20 µg/mL (≈ 30.6 µM); IC50 (Staphylococcus aureus [2]; [14]): 8.97 µg/mL (≈ 13.7 µM); MIC (Staphylococcus aureus [10]): 10 µg/mL (≈ 15.3 µM); IC50 (Cryptococcus neoformans [11]): 1.09 µg/mL (≈ 1.67 µM); selectivity ratio [12]: > 9.2
CC(C)(C)OC(=O)N[C@@H](Cc1c[nH]c(-c2cccc3ccccc23)n1)C(=O)N[C@@H](CCCNC(=N)N)C(=O)NCc1ccccc1	> 10	> 10	inactive	inactive	> 10	inactive	> 3.6	> 10	inactive	inactive	> 3.6	> 10	> 10	> 3.6	inactive	> 3.6	> 3.6	16.4 (≈ 26.1 µM)	5 (≈ 7.98 µM)	5 (≈ 7.98 µM)	MIC (Staphylococcus aureus [2]; [13]): 20 µg/mL (≈ 31.9 µM); IC50 (Staphylococcus aureus [2]; [14]): 13.2 µg/mL (≈ 21.1 µM); IC50 (Cryptococcus neoformans [11]): 2.79 µg/mL (≈ 4.45 µM); selectivity ratio [12]: > 3.6
